Reference: ChEMBL document CHEMBL1926653, “Synthesis and binding assays of novel 3,3-dimethylpiperidine derivatives with various lipophilicities as σ₁ receptor ligands” (Bioorg Med Chem, 2011)

Tests used:
[1] = biological target: Sigma non-opioid intracellular receptor 1 (Cavia porcellus, UniProt Q60492); experiment: Displacement of [3H]-(+)-pentazocine from sigma1 receptor in guinea pig brain membranes without cerebellum; assay type: cell membranes, Membrane; conditions: read-out: Ki(app)
[2] = biological target: T1, 3-beta-hydroxysteroid-Delta(8),Delta(7)-isomerase (Cavia porcellus, UniProt Q60490); experiment: Displacement of [3H]-emopamil from delta(8)-delta(7) sterol isomerase in guinea pig liver membranes; assay type: cell membranes, Membrane; conditions: read-out: Ki(app)
T1 sequence (Q60490 whole entry): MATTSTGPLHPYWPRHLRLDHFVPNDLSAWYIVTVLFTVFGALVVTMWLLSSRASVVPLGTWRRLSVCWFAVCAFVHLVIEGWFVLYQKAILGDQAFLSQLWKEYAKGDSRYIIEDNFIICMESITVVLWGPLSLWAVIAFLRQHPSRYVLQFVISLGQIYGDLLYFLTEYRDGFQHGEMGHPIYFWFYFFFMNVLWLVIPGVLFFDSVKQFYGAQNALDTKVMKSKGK
Procedure, shortened: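 Assay followed Moebius et al. Inhibition curves used 6–9 drug concentrations over two or three experiments run in duplicate. IC50 is the concentration giving 50% loss of specific radioligand binding. Apparent Ki came from nonlinear curve fitting.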

[3] = Displacement of [3H]DTG from sigma 2 receptor in rat liver membranes; assay type: cell membranes, Membrane; conditions: read-out: Ki(app)
Procedure, shortened: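 Sigma-2 site labelled with [3H]-DTG at 30 Ci/mmol, following Matsumoto et al. Curves used 6–9 concentrations of test drug, repeated in two or three experiments with duplicate samples. IC50 (50% inhibition of specific binding) and apparent Ki were obtained by nonlinear curve fitting.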

[4] = Selectivity ratio of Ki for sigma 2 receptor in rat liver membranes to Ki for sigma 1 receptor in guinea pig brain membranes; assay type: cell membranes; conditions: Membrane
[5] = biological target: Sigma non-opioid intracellular receptor 1 (Cavia porcellus) (UniProt Q60492); experiment: Displacement of [3H]-(+)-pentazocine from sigma 1 receptor in guinea pig brain membranes at 10^-10 M; assay type: cell membranes; conditions: Membrane
Sequence of Sigma non-opioid intracellular receptor 1 (Cavia porcellus) (Q60492 whole entry): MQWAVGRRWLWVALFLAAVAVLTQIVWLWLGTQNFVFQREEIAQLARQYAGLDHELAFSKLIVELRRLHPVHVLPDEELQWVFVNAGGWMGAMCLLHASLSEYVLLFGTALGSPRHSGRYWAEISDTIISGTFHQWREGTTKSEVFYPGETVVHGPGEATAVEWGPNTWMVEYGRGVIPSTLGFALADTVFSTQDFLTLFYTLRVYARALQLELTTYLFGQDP

[6] = biological target: Sigma non-opioid intracellular receptor 1 (Rattus norvegicus, UniProt Q9R0C9); experiment: Binding affinity to sigma1 receptor in rat brain membranes; assay type: cell membranes
Sequence of Sigma non-opioid intracellular receptor 1 (Rattus norvegicus, UniProt Q9R0C9) (Q9R0C9 whole entry): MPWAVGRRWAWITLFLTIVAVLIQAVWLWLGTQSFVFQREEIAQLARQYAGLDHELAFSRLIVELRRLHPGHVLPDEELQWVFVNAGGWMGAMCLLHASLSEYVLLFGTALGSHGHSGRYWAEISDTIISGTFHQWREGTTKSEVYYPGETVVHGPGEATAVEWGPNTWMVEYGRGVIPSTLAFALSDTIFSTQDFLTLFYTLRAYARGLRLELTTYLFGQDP
Procedure, shortened: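 Radioligand displacement binding. IC50 is the concentration inhibiting 50% of specific radioligand binding, from 6–9 concentrations of the test drug, run in two or three experiments with duplicate samples. Apparent Ki came from nonlinear curve fitting. Compounds were tested as hydrochloride salts, or as free bases in some cases.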

Sequence of Sigma non-opioid intracellular receptor 1 (Cavia porcellus, UniProt Q60492) (Q60492 whole entry): as the sequence (Q60492 whole entry) above

Ki [1] [µM] | Ki [2] [µM] | Ki [3] [µM] | Ratio Ki [4] | inhibition [5] [%] | Ki [6] [µM] | SMILES
0.459 | 1.4 | 3.33 | 7.2 |  |  | CC1(C)CCCN(CCNc2nccs2)C1
 |  | 0.0343 |  |  |  | Cc1ccccc1NC(=N)Nc1ccccc1C [DITOLYLGUANIDINE]
0.339 |  | 1.99 | 5.6 |  |  | CC1(C)CCCN(CCCn2nnc3ccccc32)C1
0.00038 | 0.0002 | 0.0375 | 101 |  |  | CC1(C)CCCN(CCCC2CCCCc3ccccc32)C1 (racemic)
0.0509 |  | 0.194 | 3.8 |  |  | CC1(C)CCCN(CCCn2ccc3ccccc32)C1
0.00212 | 0.00067 | 0.247 | 117 |  |  | COc1cccc2c1CCCC2CCCCN1CCCC(C)(C)C1 (stereo unspecified)
 | 0.00211 | 0.0281 |  | 78 |  | CC1(C)CCCN(CCCCCC2CCCc3sccc32)C1 (racemic)
> 10 | > 10 | > 10 |  |  |  | CC1(C)CCCN(CC(=O)Nc2nc3c(s2)C(=O)CCC3)C1
0.00175 | 0.00154 | 0.242 | 138 |  |  | CC1(C)CCCN(CCCCC2CCc3ccccc32)C1 (stereo unspecified)
0.0635 | 0.0011 | 0.0423 | 0.7 |  |  | CC1(C)CCCN(CCCc2cccc3occc23)C1
0.566 | 0.115 | 0.742 | 1.3 |  |  | CC1(C)CCCN(CCNc2nc3ccccc3s2)C1
0.00014 | 0.0073 | 0.0659 | 471 |  |  | CC1(C)CCCN(CCCCC2CCCCc3ccccc32)C1 (racemic)
 | 0.015 |  |  |  |  | CC(C(O)c1ccc(O)cc1)N1CCC(Cc2ccccc2)CC1 (racemic) [IFENPRODIL]
3.69 |  | 1.81 | 0.4 |  |  | CC1(C)CCCN(Cc2cc3ccccc3o2)C1
0.0141 | 0.213 | 0.414 | 29 |  |  | CC1(C)CCCN(CCCCN2CCCC(C)(C)C2)C1
0.00021 | 0.00307 | 0.038 |  |  |  | CC1(C)CCCN(CCCC2CCCc3sccc32)C1 (racemic) [listing 1 of 3 here]
 |  |  |  |  | > 3.96 | CC1(C)CCCN(CCCC2CCCc3sccc32)C1 (racemic) [listing 2 of 3 here]
0.0271 |  | 0.119 | 4.4 |  |  | CC1(C)CCCN(CCCC2CCCc3[nH]ccc32)C1 (racemic)
 |  |  | 180 |  |  | CC1(C)CCCN(CCCC2CCCc3sccc32)C1 (racemic) [listing 3 of 3 here]
> 10 | > 10 | > 10 |  |  |  | CC1(C)CCCN(CCNc2nc3c(s2)C(=O)CCC3)C1
0.052 | 0.0009 | 0.0636 | 1.2 |  |  | CC1(C)CCCN(CCCc2cccc3sccc23)C1
0.00102 | 0.0038 | 0.0196 | 19 |  |  | CC1(C)CCCN(CCCCC2CCCCC2)C1

SMILES | Ki [1] [µM] | Ki [2] [µM] | Ki [3] [µM] | Ratio Ki [4] | inhibition [5] [%] | Ki [6] [µM]
CC1(C)CCCN(CCCc2c[nH]c3ccccc23)C1 | 0.0416 |  | 0.11 | 2.6 |  | 
